Legend:
[1] = system: Mus musculus; assay: Analgesic activity in Swiss albino mouse assessed as protection against acetic acid-induced writhing at 100 mg/kg, po administered 1 hr prior to acetic acid challenge relative to control measured after 3 hrs; format: functional
How it was run: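 Swiss albino mice (20–25 g), six per group. Baseline writhes counted over 20 min starting 5 min after ip 0.6% acetic acid (10 ml/kg); the same mice were dosed orally the next day, 1 h before acetic acid, and writhes counted again. Protection = (1 − […]) × 100. Mean ± SE; one-way ANOVA with Tukey–Kramer test, p < 0.01.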

[2] = system: Rattus norvegicus; assay: Antiinflammatory activity in albino rat assessed as inhibition of carrageenan-induced paw oedema at 100 mg/kg, po measured after 30 mins of carrageenan challenge relative to control; format: functional; conditions: 0.5 h
How it was run: (§1)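 Rat hind paw oedema induced by 0.1 mL 1% carrageenan injected subplantar into the right hind paw. Paw volume measured plethysmographically before carrageenan and at 30, 60, 120 and 180 min after. Percent oedema inhibition calculated versus a saline control group. Six animals per group, mean ± SE; one-way ANOVA with Tukey–Kramer test, p < 0.01.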

[3] = system: Rattus norvegicus; assay: Antiinflammatory activity in albino rat assessed as inhibition of carrageenan-induced paw oedema at 100 mg/kg, po measured after 60 mins of carrageenan challenge relative to control; format: functional; conditions: 1 h; how it was run: as §1
[4] = system: Rattus norvegicus; assay: Antiinflammatory activity in albino rat assessed as inhibition of carrageenan-induced paw oedema at 100 mg/kg, po measured after 120 mins of carrageenan challenge relative to control; format: functional; conditions: 2 h; how it was run: as §1
[5] = system: Rattus norvegicus; assay: Antiinflammatory activity in albino rat assessed as inhibition of carrageenan-induced paw oedema at 100 mg/kg, po measured after 180 mins of carrageenan challenge relative to control; format: functional; conditions: 3 h; how it was run: as §1
[6] = organism: Rattus norvegicus; assay: animal or person; conditions: albino, po, 2 h, read-out: INH
[7] = organism: Rattus norvegicus; assay: animal or person; conditions: albino, po, 1 h, read-out: INH
[8] = organism: Rattus norvegicus; assay: animal or person; conditions: albino, po, 0.5 h, read-out: INH
[9] = organism: Rattus norvegicus; assay: animal or person; conditions: albino, po, 3 h, read-out: INH

SMILES | Activity [1] | inhibition in vivo at 100 mg/kg [2] | inhibition in vivo at 100 mg/kg [3] | inhibition in vivo at 100 mg/kg [4] | inhibition in vivo at 100 mg/kg [5] | inhibition in vivo at 50 mg/kg [6] | inhibition in vivo at 50 mg/kg [7] | inhibition in vivo at 50 mg/kg [8] | inhibition in vivo at 50 mg/kg [9]
Clc1cccc(NCc2nc3ccccc3[nH]2)c1 | 81.33% | 15.3% | 26.6% | 41.1% | 44.4% | – | – | – | –
O=[N+]([O-])c1ccc2nc(CNc3ccc(Br)cc3)[nH]c2c1 | 79% | 15.3% | 20% | 23.5% | 22.2% | – | – | – | –
Brc1ccc2nc(CNc3ccccc3)[nH]c2c1 | 80% | 7.6% | 26.6% | 29.4% | 22.2% | – | – | – | –
Brc1ccc(NCc2nc3ccc(Br)cc3[nH]2)cc1 | 85.66% | – | 20% | 23.5% | 16.6% | – | – | – | –
COc1ccc(NCc2nc3ccc(Br)cc3[nH]2)cc1 | 83.33% | – | 13.3% | 17.6% | 12.5% | – | – | – | –
Cc1ccc(NCc2nc3ccc(Br)cc3[nH]2)cc1 | 88% | 7.6% | 20% | 23.5% | 16.6% | – | – | – | –
COc1ccc(NCc2nc3ccccc3[nH]2)cc1 | 83.33% | 7.6% | 26.6% | 29.4% | 33.3% | – | – | – | –
Clc1ccccc1NCc1nc2ccc(Br)cc2[nH]1 | 80% | – | 20% | 23.5% | 22.2% | – | – | – | –
Clc1cccc(NCc2nc3ccc(Br)cc3[nH]2)c1 | 89% | 7.6% | 26.6% | 17.6% | 16.6% | – | – | – | –
c1ccc(NCc2nc3ccccc3[nH]2)cc1 | 72.33% | 7.6% | 26.6% | 41.1% | 38.8% | – | – | – | –
CS(=O)(=O)Nc1ccc([N+](=O)[O-])cc1Oc1ccccc1 [NIMESULIDE] | – | – | – | – | – | 41.1% | 26.6% | 15.3% | 44.4%

From ChEMBL document CHEMBL1157854, “In-vivo analgesic and anti-inflammatory activities of newly synthesized benzimidazole derivatives” (2010)
